Source: ChEMBL document CHEMBL1649578, “Biofilm formation and effect of caspofungin on biofilm structure of Candida species bloodstream isolates” (2009)
Converted amounts (≈) assume the structure as drawn. The source made the active and inactive calls. The rule behind the calls is not given here.

Assays:
Candida albicans [1] = test: Antifungal activity against Candida albicans isolate CA4 biofilm assessed as appearance of collapsed blastospore at 16 ug/ml after 48 hrs by scanning electron microscopy; format: functional, organism-based
How it was run: (§1)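 Silicone disks preconditioned 24 h at 37°C in heat-inactivated human serum, seeded with 1 × 10^6 CFU/ml in MOPS-buffered RPMI 1640 (pH 7.0), 1.5 h attachment at 37°C with shaking, then grown 24 h. Washed biofilms exposed to 1.0, 16 or 128 μg/ml caspofungin in RPMI 1640, 48 h at 35°C on a rocker. Untreated controls in RPMI only. Fixed in 5% glutaraldehyde/cacodylate (pH 6.2), ethanol-dehydrated, HMDS air-dried, examined by SEM. Run in triplicate.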

Candida parapsilosis [2] = test: Antifungal activity against Candida parapsilosis isolate CP1 biofilm assessed as viable fungal count per cm2 of silicone disk at 32 ug/ml after 48 hrs […]; format: functional
How it was run: (§2)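 Biofilms grown on serum-preconditioned silicone disks in RPMI 1640 for 24 h, PBS-washed, then exposed 48 h at 35°C on a rocker to caspofungin doubling dilutions spanning 0.25–128 μg/ml. Disks washed and sonicated/vortexed in PBS to release cells. Suspensions diluted in Butterfield buffer and plated on Sabouraud dextrose agar. Viable counts from three disks averaged as CFU/cm2.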

Candida tropicalis [3] = test: Antifungal activity against Candida tropicalis isolate CT8 biofilm assessed as viable fungal count per cm2 of silicone disk at 0.25 ug/ml after 48 hrs […]; format: functional; how it was run: as §2
Candida tropicalis [4] = test: Antifungal activity against Candida tropicalis isolate CT8 biofilm assessed as viable fungal count per cm2 of silicone disk at 64 ug/ml after 48 hrs […]; format: functional; how it was run: as §2
Candida albicans [5] = test: Antifungal activity against Candida albicans isolate CA4 biofilm assessed as viable fungal count per cm2 of silicone disk at 128 ug/ml after 48 hrs […]; format: functional; how it was run: as §2
Candida tropicalis [6] = test: Antifungal activity against Candida tropicalis isolate CT8 biofilm assessed as viable fungal count per cm2 of silicone disk at 16 ug/ml after 48 hrs […]; format: functional; how it was run: as §2
Candida albicans [7] = test: Antifungal activity against Candida albicans isolate CA4 biofilm assessed as viable fungal count per cm2 of silicone disk at 0.25 ug/ml after 48 hrs […]; format: functional; how it was run: as §2
Candida albicans [8] = test: Antifungal activity against Candida albicans isolate CA4 biofilm assessed as viable fungal count per cm2 of silicone disk at 8 ug/ml after 48 hrs […]; format: functional; how it was run: as §2
Candida tropicalis [9] = test: Antifungal activity against Candida tropicalis isolate CT8 biofilm assessed as viable fungal count per cm2 of silicone disk at 4 ug/ml after 48 hrs […]; format: functional; how it was run: as §2
Candida albicans [10] = test: Antifungal activity against Candida albicans isolate CA4 biofilm assessed as viable fungal count per cm2 of silicone disk at 2 ug/ml after 48 hrs […]; format: functional; how it was run: as §2
Candida albicans [11] = test: Antifungal activity against Candida albicans isolate CA4 biofilm assessed as assessed as appearance of increased number of small blastospore at 128 ug/ml after 48 hrs by scanning electron microscopy; format: functional, organism-based; how it was run: as §1
Candida tropicalis [12] = test: Antifungal activity against Candida tropicalis isolate CT8 biofilm assessed as viable fungal count per cm2 of silicone disk at 2 ug/ml after 48 hrs […]; format: functional; how it was run: as §2
Candida tropicalis [13] = test: Ratio of SMIC for Candida tropicalis isolate CT8 biofilm to MIC for Candida tropicalis isolate CT8 planktonic cells; format: functional
Candida tropicalis [14] = test: Antifungal activity against Candida tropicalis isolate CT8 biofilm assessed as change in cellular morphology at 16 ug/ml after 48 hrs by scanning electron microscopy; format: functional, organism-based; how it was run: as §1
Candida albicans [15] = test: Antifungal activity against Candida albicans isolate CA4 biofilm assessed as viable fungal count per cm2 of silicone disk at 64 ug/ml after 48 hrs […]; format: functional; how it was run: as §2
Candida tropicalis [16] = test: Antifungal activity against Candida tropicalis isolate CT8 biofilm assessed as viable fungal count per cm2 of silicone disk at 1 ug/ml after 48 hrs […]; format: functional; how it was run: as §2
Candida parapsilosis [17] = test: Antifungal activity against Candida parapsilosis isolate CP1 biofilm assessed as viable fungal count per cm2 of silicone disk at 0.5 ug/ml after 48 hrs […]; format: functional; how it was run: as §2
Candida parapsilosis [18] = test: Antifungal activity against Candida parapsilosis isolate CP1 biofilm assessed as change in cellular morphology at 1 ug/ml after 48 hrs by scanning electron microscopy; format: functional, organism-based; how it was run: as §1
Candida albicans [19] = test: Ratio of SMIC for Candida albicans isolate CA4 biofilm to MIC for Candida albicans isolate CA4 planktonic cells; format: functional
Candida parapsilosis [20] = test: Antifungal activity against Candida parapsilosis isolate CP1 biofilm assessed as viable fungal count per cm2 of silicone disk at 128 ug/ml after 48 hrs […]; format: functional; how it was run: as §2
Candida parapsilosis [21] = test: Antifungal activity against Candida parapsilosis isolate CP1 biofilm assessed as viable fungal count per cm2 of silicone disk at 8 ug/ml after 48 hrs […]; format: functional; how it was run: as §2
Candida albicans [22] = test: Antifungal activity against Candida albicans isolate CA4 biofilm assessed as viable fungal count per cm2 of silicone disk at 32 ug/ml after 48 hrs […]; format: functional; how it was run: as §2
Candida parapsilosis [23] = test: Antifungal activity against Candida parapsilosis isolate CP1 planktonic cells after 48 hrs by broth microdilution method; format: functional; details: Lodderomyces parapsilosis, isolate CP1, 48 h
How it was run: (§3)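 Isolates grown on Sabouraud dextrose agar 24 h at 37°C. MIC is the lowest concentration giving a significant turbidity reduction versus control at 48 h.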

Candida albicans [24] = test: Antifungal activity against Candida albicans isolate CA4 planktonic cells after 48 hrs by broth microdilution method; format: functional; details: isolate CA4, 48 h; how it was run: as §3

SMILES: CC[C@H](C)C[C@H](C)CCCCCCCCC(=O)N[C@H]1C[C@@H](O)[C@@H](NCCN)NC(=O)[C@@H]2[C@@H](O)CCN2C(=O)[C@H]([C@H](O)CCN)NC(=O)[C@H]([C@H](O)[C@@H](O)c2ccc(O)cc2)NC(=O)[C@@H]2C[C@@H](O)CN2C(=O)[C@H]([C@@H](C)O)NC1=O [CASPOFUNGIN]
- Activity (Candida albicans [1]): Active
- log10cfu (Candida parapsilosis [2]): 4.2
- log10cfu (Candida tropicalis [3]): 6.4
- log10cfu (Candida tropicalis [4]): 5
- log10cfu (Candida albicans [5]): 3.5
- log10cfu (Candida tropicalis [6]): 5.7
- log10cfu (Candida albicans [7]): 4.4
- log10cfu (Candida albicans [8]): 5.6
- log10cfu (Candida tropicalis [9]): 5.7
- log10cfu (Candida albicans [10]): 4.7
- Activity (Candida albicans [11]): Active
- log10cfu (Candida tropicalis [12]): 5.9
- Ratio (Candida tropicalis [13]): 16
- Activity (Candida tropicalis [14]): Active
- log10cfu (Candida albicans [15]): 4.6
- log10cfu (Candida tropicalis [16]): 5.7
- log10cfu (Candida parapsilosis [17]): 0
- Activity (Candida parapsilosis [18]): inactive
- Ratio (Candida albicans [19]): 2
- log10cfu (Candida parapsilosis [20]): 2.7
- log10cfu (Candida parapsilosis [21]): 5.2
- log10cfu (Candida albicans [22]): 5.6
- MIC (Candida parapsilosis [23]): 0.25 µg/mL (≈ 0.229 µM)
- MIC (Candida albicans [24]): 0.0625 µg/mL (≈ 0.0572 µM)
